Measurements as given in publication PMC9444296 (Investigative Radiology, 2022).
“Also recorded” adds a separate entry of the source.

Assays:
EDB protein fragment = EDB protein fragment (Homo sapiens, UniProt P02751); experiment: Binding affinity by surface plasmon resonance; details: read-out: average binding affinity (Kd); SPR, n = 4
Summary of the method: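 EDB protein fragment desalted into 10 mM PBS pH 7.4, then amine-coupled to a CM5 chip active cell (25 μg/mL in 10 mM acetate pH 4.5, 3 min at 10 μL/min, about 1500 RU). Both cells were ethanolamine-blocked (pH 8.5, 7 min). Test compound (1.0 mM stock in 0.05% Tween-20/10 mM PBS pH 7.4 running buffer) was injected at varying concentrations for 120 s at 50 μL/min, with 5 min dissociation. Kd came from instrument evaluation software.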

Gd = format: physicochemical; details: HPLC-UV
Summary of the method: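 Test compound at 0.25 mM (final) was incubated with 0.25 mM DOTA, DTPA, HP-DO3A or EDTA, or with 0.50 mM ZnCl₂. Buffers were 0.05 M acetate pH 5 or 0.05 M Tris pH 7.4, at room temperature (25°C) or 37.5°C, for up to 30 days. Intact compound remaining was measured by HPLC-UV (C18; 0.08% TFA acetonitrile/water).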

[1] = Metabolic stability in human hepatocytes; format: in vitro ADME; details: 2 hours of incubation, LC-MS/MS
[2] = Metabolic stability in SD rat hepatocytes; format: in vitro ADME; details: 2 hours of incubation, LC-MS/MS
[3] = Metabolic pathway study in human liver microsomes; format: in vitro ADME; details: 1 μM, 2 hours
CYP2C19 = CYP2C19 (Homo sapiens, UniProt P33261); experiment: CYP2C19 inhibition in human liver microsomes; format: in vitro ADME; details: 0.01, 0.1, 1, 10, and 100 μM, pooled human liver microsomes 0.5 mg/mL
Sequence of CYP2C19 (P33261 whole entry): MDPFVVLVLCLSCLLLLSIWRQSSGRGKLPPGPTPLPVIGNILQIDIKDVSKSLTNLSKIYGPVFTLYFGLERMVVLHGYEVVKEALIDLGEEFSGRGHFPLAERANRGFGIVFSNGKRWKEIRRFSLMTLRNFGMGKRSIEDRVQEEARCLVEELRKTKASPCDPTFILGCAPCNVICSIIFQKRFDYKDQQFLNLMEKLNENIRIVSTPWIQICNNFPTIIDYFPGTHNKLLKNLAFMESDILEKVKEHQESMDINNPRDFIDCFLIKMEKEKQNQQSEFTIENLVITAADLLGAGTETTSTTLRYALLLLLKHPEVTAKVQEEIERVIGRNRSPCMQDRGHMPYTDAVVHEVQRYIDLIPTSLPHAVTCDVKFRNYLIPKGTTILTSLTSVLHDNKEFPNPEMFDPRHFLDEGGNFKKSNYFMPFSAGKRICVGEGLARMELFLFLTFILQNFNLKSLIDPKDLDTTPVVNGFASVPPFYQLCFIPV

BCRP = BCRP (Homo sapiens, UniProt Q9UNQ0); experiment: BCRP inhibition, membrane vesicles; format: in vitro ADME; details: 1, 5, 10, 50, and 100 μM
Sequence of BCRP (Q9UNQ0 whole entry): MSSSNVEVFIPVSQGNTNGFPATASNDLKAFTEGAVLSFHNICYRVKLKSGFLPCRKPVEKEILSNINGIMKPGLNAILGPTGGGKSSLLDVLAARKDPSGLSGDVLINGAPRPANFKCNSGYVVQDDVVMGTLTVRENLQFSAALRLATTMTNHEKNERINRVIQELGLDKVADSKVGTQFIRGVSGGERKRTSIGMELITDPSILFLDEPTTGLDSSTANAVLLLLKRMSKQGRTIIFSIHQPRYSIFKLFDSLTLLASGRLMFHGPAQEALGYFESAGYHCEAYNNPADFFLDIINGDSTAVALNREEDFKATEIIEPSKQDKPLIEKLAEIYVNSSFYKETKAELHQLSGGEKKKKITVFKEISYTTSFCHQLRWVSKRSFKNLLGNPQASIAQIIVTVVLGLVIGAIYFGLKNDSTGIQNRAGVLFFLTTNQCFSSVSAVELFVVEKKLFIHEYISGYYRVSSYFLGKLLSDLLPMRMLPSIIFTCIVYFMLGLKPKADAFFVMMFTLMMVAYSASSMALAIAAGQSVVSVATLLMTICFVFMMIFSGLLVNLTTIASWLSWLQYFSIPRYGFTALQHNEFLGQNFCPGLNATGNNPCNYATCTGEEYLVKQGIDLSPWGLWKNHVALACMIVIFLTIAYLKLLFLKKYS

OATP1B3 = OATP1B3 (Homo sapiens, UniProt Q9NPD5); experiment: OATP1B3 inhibition, HEK293 cells; format: in vitro ADME; details: 1, 5, 10, 50, and 100 μM
Sequence of OATP1B3 (Q9NPD5 whole entry): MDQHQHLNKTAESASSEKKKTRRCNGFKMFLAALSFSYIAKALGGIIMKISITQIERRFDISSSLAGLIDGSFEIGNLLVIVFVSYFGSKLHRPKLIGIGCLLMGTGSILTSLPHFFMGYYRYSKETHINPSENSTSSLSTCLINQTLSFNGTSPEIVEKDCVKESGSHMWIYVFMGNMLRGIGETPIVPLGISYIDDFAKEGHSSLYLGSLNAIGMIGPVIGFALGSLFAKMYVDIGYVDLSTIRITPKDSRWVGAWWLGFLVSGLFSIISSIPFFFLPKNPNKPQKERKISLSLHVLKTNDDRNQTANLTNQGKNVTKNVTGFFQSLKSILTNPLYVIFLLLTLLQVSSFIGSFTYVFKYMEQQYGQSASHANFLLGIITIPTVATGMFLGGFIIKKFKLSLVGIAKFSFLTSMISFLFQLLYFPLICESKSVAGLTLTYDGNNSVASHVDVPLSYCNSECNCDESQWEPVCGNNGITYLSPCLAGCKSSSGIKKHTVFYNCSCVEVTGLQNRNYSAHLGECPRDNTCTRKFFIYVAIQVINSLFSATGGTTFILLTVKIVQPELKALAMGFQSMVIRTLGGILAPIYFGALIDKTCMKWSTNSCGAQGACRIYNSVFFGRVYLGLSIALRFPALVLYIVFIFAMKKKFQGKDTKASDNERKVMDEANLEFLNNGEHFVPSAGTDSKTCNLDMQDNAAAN

OAT1 = OAT1 (Homo sapiens, UniProt Q4U2R8); experiment: OAT1 inhibition, HEK293 cells; format: in vitro ADME; details: 1, 5, 10, 50, and 100 μM
Sequence of OAT1 (Q4U2R8 whole entry): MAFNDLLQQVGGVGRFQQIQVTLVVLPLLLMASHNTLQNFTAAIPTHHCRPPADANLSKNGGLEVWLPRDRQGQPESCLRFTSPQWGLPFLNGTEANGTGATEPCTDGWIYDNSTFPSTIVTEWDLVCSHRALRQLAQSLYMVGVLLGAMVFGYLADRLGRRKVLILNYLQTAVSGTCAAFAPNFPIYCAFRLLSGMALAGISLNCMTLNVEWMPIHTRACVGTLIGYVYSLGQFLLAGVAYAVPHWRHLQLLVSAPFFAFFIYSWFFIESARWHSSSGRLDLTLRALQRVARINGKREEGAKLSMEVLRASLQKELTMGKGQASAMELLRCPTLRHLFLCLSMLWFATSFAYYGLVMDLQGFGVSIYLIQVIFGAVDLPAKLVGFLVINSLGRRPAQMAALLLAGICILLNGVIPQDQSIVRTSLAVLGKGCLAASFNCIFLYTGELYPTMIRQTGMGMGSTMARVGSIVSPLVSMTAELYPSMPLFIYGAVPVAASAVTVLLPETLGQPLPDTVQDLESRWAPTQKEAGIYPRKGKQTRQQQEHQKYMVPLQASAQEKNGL

MATE2K = MATE2K (Homo sapiens, UniProt Q86VL8); experiment: MATE2K inhibition, HEK293 cells; format: in vitro ADME; details: 1, 5, 10, 50, and 100 μM
Sequence of MATE2K (Q86VL8 1-566 isoform Q86VL8-3): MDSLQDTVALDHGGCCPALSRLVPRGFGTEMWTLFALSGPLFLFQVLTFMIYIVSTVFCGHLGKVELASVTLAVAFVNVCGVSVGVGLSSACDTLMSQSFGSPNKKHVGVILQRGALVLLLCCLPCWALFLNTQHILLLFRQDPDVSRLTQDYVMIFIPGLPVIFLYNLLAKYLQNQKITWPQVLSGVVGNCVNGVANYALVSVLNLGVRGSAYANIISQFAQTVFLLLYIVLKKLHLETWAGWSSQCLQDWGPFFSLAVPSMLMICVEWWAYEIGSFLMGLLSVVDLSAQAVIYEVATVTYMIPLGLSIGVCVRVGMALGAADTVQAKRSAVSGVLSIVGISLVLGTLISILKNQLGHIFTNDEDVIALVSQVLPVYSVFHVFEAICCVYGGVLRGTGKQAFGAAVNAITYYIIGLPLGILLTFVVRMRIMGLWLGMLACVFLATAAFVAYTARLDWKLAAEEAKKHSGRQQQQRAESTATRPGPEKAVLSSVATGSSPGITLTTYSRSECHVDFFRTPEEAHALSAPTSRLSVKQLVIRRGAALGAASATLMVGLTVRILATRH

[4] = tested on: PC3 human prostate cancer xenografts; experiment: Contrast-enhanced MRI of PC3 prostate tumor xenografts in rats; format: in vivo, rat; details: PC3 tumors in rats, 3 T, n = 6
Summary of the method: (§1)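 Male rats carried subcutaneous flank xenografts of 4 × 10⁶ PC3 or 8 × 10⁶ LNCaP cells in Matrigel-PBS (1:1) and were imaged once tumours exceeded 100 mm³. Scans used 1 mm slices, 2 averages and a 128 × 128 matrix. The same tumour-bearing rats were reused across agents and doses, with a clinical Gd agent at 0.1 mmol Gd/kg as comparator.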

[5] = tested on: LNCaP human prostate tumors; experiment: Contrast-enhanced MRI of LNCaP prostate tumor xenografts in rats; format: in vivo, rat; details: 3 T, n = 3
Summary of the method: as §1

[6] = Biodistribution in SD rats; format: in vivo, rat; details: for AUC(0–48h) / AUCINF / Cmax / Gd concentration in the brain: SD rat; for AUC(0–48h) / AUCINF / Cmax: 0.1 mmol/kg single IV, Gd by ICP-MS; for Gd concentration in the brain: 0.1 mmol/kg IV, ICP-MS (LLOQ 0.1 μg/g)
Summary of the method: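 Rats, 30 in total (3/sex/group), received a single IV injection of 0.1 mmol/kg. Blood and tissues were taken predose and at 10 and 30 min and 2, 6 and 48 h. Gd was measured by ICP-MS, and parameters came from noncompartmental analysis.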

CYP1A2 = CYP1A2 (Homo sapiens, UniProt P05177); details: 0.01, 0.1, 1, 10, and 100 μM, pooled human liver microsomes 0.5 mg/mL
Sequence of CYP1A2 (P05177 whole entry): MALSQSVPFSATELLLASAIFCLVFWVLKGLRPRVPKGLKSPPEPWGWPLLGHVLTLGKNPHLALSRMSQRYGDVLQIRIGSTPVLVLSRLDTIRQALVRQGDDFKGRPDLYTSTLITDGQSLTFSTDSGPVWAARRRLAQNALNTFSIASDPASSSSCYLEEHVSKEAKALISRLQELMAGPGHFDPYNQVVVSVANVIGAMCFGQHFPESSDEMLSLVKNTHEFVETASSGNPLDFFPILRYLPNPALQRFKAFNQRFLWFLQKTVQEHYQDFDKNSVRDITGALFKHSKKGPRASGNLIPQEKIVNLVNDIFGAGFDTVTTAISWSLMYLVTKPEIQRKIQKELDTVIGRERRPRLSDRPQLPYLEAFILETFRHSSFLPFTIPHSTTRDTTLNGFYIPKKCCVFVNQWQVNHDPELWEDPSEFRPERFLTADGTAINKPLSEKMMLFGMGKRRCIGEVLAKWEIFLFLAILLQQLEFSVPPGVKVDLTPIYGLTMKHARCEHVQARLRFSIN

CYP2B6 [7] = target: CYP2B6 (Homo sapiens, UniProt P20813); details: 0.01, 0.1, 1, 10, and 100 μM, pooled human liver microsomes 0.5 mg/mL
Sequence of CYP2B6 (Homo sapiens, UniProt P20813) (P20813 whole entry): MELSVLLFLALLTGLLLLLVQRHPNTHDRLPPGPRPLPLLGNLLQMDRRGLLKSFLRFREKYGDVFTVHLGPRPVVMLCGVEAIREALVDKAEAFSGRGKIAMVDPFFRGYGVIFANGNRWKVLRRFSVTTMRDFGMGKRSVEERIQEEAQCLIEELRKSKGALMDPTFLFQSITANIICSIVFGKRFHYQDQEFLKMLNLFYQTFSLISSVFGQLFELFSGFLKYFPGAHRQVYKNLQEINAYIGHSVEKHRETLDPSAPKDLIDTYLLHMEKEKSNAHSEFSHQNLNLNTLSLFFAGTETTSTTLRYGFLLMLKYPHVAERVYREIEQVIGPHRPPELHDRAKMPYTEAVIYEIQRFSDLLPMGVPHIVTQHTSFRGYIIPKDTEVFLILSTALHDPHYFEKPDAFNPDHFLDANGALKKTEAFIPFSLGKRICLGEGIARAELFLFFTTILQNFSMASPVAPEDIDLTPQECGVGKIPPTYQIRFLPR

CYP3A4 = CYP3A4 (Homo sapiens, UniProt P08684); details: 0.01, 0.1, 1, 10, and 100 μM, pooled human liver microsomes 0.5 mg/mL
Sequence of CYP3A4 (P08684 whole entry): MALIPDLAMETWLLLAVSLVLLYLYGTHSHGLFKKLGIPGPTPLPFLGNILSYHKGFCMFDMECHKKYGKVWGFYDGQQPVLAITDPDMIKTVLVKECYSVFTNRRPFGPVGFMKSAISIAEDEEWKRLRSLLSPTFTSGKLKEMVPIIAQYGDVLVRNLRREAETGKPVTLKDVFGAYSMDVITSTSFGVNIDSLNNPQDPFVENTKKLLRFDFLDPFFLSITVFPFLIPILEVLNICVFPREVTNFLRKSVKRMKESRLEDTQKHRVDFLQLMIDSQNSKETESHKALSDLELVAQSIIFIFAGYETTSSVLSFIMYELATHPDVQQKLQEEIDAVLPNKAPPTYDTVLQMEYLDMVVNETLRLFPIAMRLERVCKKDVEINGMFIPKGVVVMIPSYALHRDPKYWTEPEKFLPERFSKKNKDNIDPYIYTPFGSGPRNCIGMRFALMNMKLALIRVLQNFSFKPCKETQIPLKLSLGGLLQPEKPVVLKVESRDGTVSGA

CYP2B6 [8] = details: human primary hepatocytes, 1, 10, and 100 μM

Sequence of EDB protein fragment (P02751 1271-1359 limits assumed): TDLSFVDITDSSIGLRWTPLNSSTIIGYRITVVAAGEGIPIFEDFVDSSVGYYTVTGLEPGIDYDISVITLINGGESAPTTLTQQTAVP

ZD2-N3-Gd(HP-DO3A) [MT218]
Kd (EDB protein fragment): 3.45 µM
duration of chelation stability (Gd; pH 5 (0.05 M acetate), 25°C): at least 30 days
dissociation of MT218 in the presence of Zn(II) ions (Gd; pH 5, 37.5°C, 0.50 mM ZnCl2, at least 30 days): did not cause dissociation
stability of MT218 (Gd; pH 5, 37.5°C, acetate buffer): stable
stability of MT218 in the presence of free chelating ligands (Gd; pH 5, 37.5°C, with 0.25 mM DOTA, DTPA, HP-DO3A or EDTA): Loss of MT218 was observed
remaining MT218 [1]: 61.1%
remaining MT218 [2]: 67.5%
MT218 remaining ([3]; CYP1A2 group): 105%
MT218 remaining ([3]; CYP2B6 group): 117%
MT218 remaining ([3]; CYP2C8 group): 101%
MT218 remaining ([3]; CYP2C9 group): 98.8%
MT218 remaining ([3]; CYP2C19 group): 105%
MT218 remaining ([3]; CYP2D6 group): 109%
MT218 remaining ([3]; CYP3A4 group): 99.1%
inhibition of CYP2C19 activity (CYP2C19): did not inhibit
inhibition of BCRP transporter activity (BCRP): no inhibition potential
inhibition of OATP1B3 transporter activity (OATP1B3): no inhibition potential
inhibition of OAT1 transporter activity (OAT1): no inhibition potential
inhibition of MATE2K transporter activity (MATE2K): no inhibition potential
CNR ([4]; 0.02 mmol Gd/kg IV, 10 minutes postinjection): 2.67 ± 1.05
CNR ([4]; 0.02 mmol Gd/kg IV, 30 minutes postinjection): 1.97 ± 0.67
CNR ([4]; 0.04 mmol Gd/kg IV, 10 minutes postinjection): 5.94 ± 1.68
CNR ([4]; 0.04 mmol Gd/kg IV, 30 minutes postinjection): 4.92 ± 0.79
CNR ([5]; 0.02 mmol/kg IV): 0.88 ± 0.06
CNR ([5]; 0.04 mmol/kg IV): 1.13 ± 0.38
AUC(0–48h) ([6]; Brain): 0.86 µg·h/g
AUCINF ([6]; Brain): 0.87 µg·h/g
Cmax ([6]; Brain): 1.10 µg/g
AUC(0–48h) ([6]; Fat): 3.18 µg·h/g
AUCINF ([6]; Fat): 3.23 µg·h/g
Cmax ([6]; Fat): 4.07 µg/g
AUC(0–48h) ([6]; Gonads): 11.78 µg·h/g
AUCINF ([6]; Gonads): 17.48 µg·h/g
Cmax ([6]; Gonads): 7.22 µg/g
AUC(0–48h) ([6]; Heart): 7.15 µg·h/g
AUCINF ([6]; Heart): 7.56 µg·h/g
Cmax ([6]; Heart): 7.54 µg/g
AUC(0–48h) ([6]; Kidney): 481.54 µg·h/g
AUCINF ([6]; Kidney): 2936.07 µg·h/g
Cmax ([6]; Kidney): 74.89 µg/g
AUC(0–48h) ([6]; Liver): 17.22 µg·h/g
AUCINF ([6]; Liver): 27.86 µg·h/g
Cmax ([6]; Liver): 4.73 µg/g
AUC(0–48h) ([6]; Lung): 17.81 µg·h/g
AUCINF ([6]; Lung): 19.50 µg·h/g
Cmax ([6]; Lung): 14.28 µg/g
AUC(0–48h) ([6]; Lymph nodes): 27.63 µg·h/g
AUCINF ([6]; Lymph nodes): 51.39 µg·h/g
Cmax ([6]; Lymph nodes): 12.53 µg/g
AUC(0–48h) ([6]; Muscle): 4.27 µg·h/g
AUCINF ([6]; Muscle): 4.29 µg·h/g
Cmax ([6]; Muscle): 5.51 µg/g
AUC(0–48h) ([6]; Plasma): 34060 ng·h/mL
AUCINF ([6]; Plasma): 34180 ng·h/mL
Cmax ([6]; Plasma): 44960 ng/mL
AUC(0–48h) ([6]; Prostate): 12.05 µg·h/g
AUCINF ([6]; Prostate): 13.12 µg·h/g
Cmax ([6]; Prostate): 6.05 µg/g
Gd concentration in the brain ([6]; 2 hours post-injection): reached LLOQ
Gd concentration in the brain ([6]; 6 hours post-injection): No detectable Gd deposition; also recorded: undetectable
AUC(0–48h) ([6]; Skeleton): 11.83 µg·h/g
AUCINF ([6]; Skeleton): 12.16 µg·h/g
Cmax ([6]; Skeleton): 4.58 µg/g
AUC(0–48h) ([6]; Skin): 28.54 µg·h/g
AUCINF ([6]; Skin): 30.96 µg·h/g
Cmax ([6]; Skin): 17.21 µg/g
AUC(0–48h) ([6]; Small intestine): 13.99 µg·h/g
AUCINF ([6]; Small intestine): 19.76 µg·h/g
Cmax ([6]; Small intestine): 6.44 µg/g
AUC(0–48h) ([6]; Spleen): 15.18 µg·h/g
AUCINF ([6]; Spleen): 35.21 µg·h/g
Cmax ([6]; Spleen): 4.14 µg/g
AUC(0–48h) ([6]; Stomach): 12.99 µg·h/g
AUCINF ([6]; Stomach): 15.13 µg·h/g
Cmax ([6]; Stomach): 10.87 µg/g
Gd concentration in the tested tissues besides the kidneys ([6]; rats, biodistribution study, level to which it decreased, time not given): ≤ 1.0 µg/g
inhibition of CYP1A2 activity (CYP1A2): did not inhibit
inhibition of CYP2B6 activity (CYP2B6 [7]): did not inhibit
inhibition of CYP3A4 activity (CYP3A4): did not inhibit
induction of mRNA expression of CYP2B6 (CYP2B6 [8]): did not induce
induction on enzyme activity of CYP2B6 (CYP2B6 [8]): no induction
